{"source": "ChEMBL document CHEMBL4000211", "about": "“Discovery of novel polycyclic spiro-fused carbocyclicoxindole-based anticancer agents” (Eur J Med Chem, 2017)", "key": {"HCT-116 [1]": {"test_system": "HCT-116", "experiment": "Induction of apoptosis in human HCT116 cells assessed as late apoptotic cells at 7.5 uM after 48 hrs by annexin V-FITC/propidium iodide staining-based flow cytometric method (reference value: 1.06%)", "type": "functional"}, "A2780S [2]": {"test_system": "A2780S", "experiment": "Antiproliferative activity against human A2780S cells at 15 uM after 48 hrs by MTT assay relative to control", "type": "functional", "method_in_brief": "(§1)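 Cells seeded at 3×10³/well and grown 24 h, then exposed 48 h to six final concentrations, twofold steps down from 30. MTT (5 mg/mL) was added for 2–4 h at 37 °C. Supernatant was removed, formazan dissolved in DMSO, and OD read at 570 nm. Results are given as IC50, or as percent inhibition where IC50 exceeds the top concentration. At least three runs.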"}, "HCT-116 [3]": {"test_system": "HCT-116", "experiment": "Induction of apoptosis in human HCT116 cells assessed as nuclear condensation at 7.5 to 12.5 uM after 24 hrs by Hoechst 33342 staining-based fluorescence microscopic method", "type": "functional, cell-based", "method_in_brief": "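HCT116 cells (1×10⁵/well) cultured 24 h, then exposed to 0, 7.5, 10 or 12.5 μM (final) for 24 h. Rinsed in PBS, fixed in 75% ethanol and checked by inverted microscopy. Then stained with Hoechst 33342 (2 μg/mL in PBS) and scored for apoptotic nuclear morphology under fluorescence microscopy.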"}, "A549": {"test_system": "A549", "experiment": "Antiproliferative activity against human A549 cells after 48 hrs by MTT assay", "type": "functional, cell-based", "conditions": "A549, 48 h", "method_in_brief": "as §1"}, "HCT-116 [4]": {"test_system": "HCT-116", "experiment": "Induction of apoptosis in human HCT116 cells assessed as necrotic cells at 12.5 uM after 48 hrs by annexin V-FITC/propidium iodide staining-based flow cytometric method (reference value: 2.29%)", "type": "functional", "method_in_brief": "(§2)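 HCT116 cells seeded at 1×10⁶ cells/mL in 6-well plates for 24 h, then exposed to 0, 7.5, 10 or 12.5 μM for a further 24 h or 48 h. Cells washed twice in PBS, then stained with Annexin V-FITC plus PI (100 μg/mL stock) in binding buffer (10 mM HEPES, pH 7.4, 2.5 mM CaCl₂) for 30 min at room temperature in the dark. Early and late apoptotic fractions gated by flow cytometry.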"}, "HCT-116 [5]": {"test_system": "HCT-116", "experiment": "Cell cycle arrest in human HCT116 cells assessed as accumulation at sub G1 phase at 7.5 uM after 48 hrs by propidium iodide staining-based flow cytometric method (reference value: 0.86%)", "type": "functional"}, "A2780S [6]": {"test_system": "A2780S", "experiment": "Antiproliferative activity against human A2780S cells after 48 hrs by MTT assay", "type": "functional, cell-based", "method_in_brief": "as §1"}, "HCT-116 [7]": {"test_system": "HCT-116", "experiment": "Induction of apoptosis in human HCT116 cells assessed as necrotic cells at 7.5 uM after 48 hrs by annexin V-FITC/propidium iodide staining-based flow cytometric method (reference value: 2.29%)", "type": "functional", "method_in_brief": "as §2"}}, "note": "pIC50: −log10 of the molar value. The source made the active and inactive calls. No cut-off for these calls is given here."}
{"compound": "C[C@@H]1Oc2ccc3ccccc3c2[C@@H]2[C@@H]1C=C(C=O)[C@@H](C)[C@]21C(=O)Nc2ccccc21", "values": [{"measurement": "Activity", "setting": "HCT-116 [1]", "value": 2.09, "unit": "%"}, {"measurement": "inhibition at 15 µM", "setting": "A2780S [2]", "value": "61.7 to 72.4", "unit": "%"}, {"measurement": "Activity", "setting": "HCT-116 [3]", "value": "Active"}, {"measurement": "pIC50", "setting": "A549", "value": 4.74}, {"measurement": "Activity", "setting": "HCT-116 [4]", "value": 5.28, "unit": "%"}, {"measurement": "Activity", "setting": "HCT-116 [5]", "value": 4.19, "unit": "%"}, {"measurement": "pIC50", "setting": "A2780S [6]", "value": 5.10}, {"measurement": "Activity", "setting": "HCT-116 [7]", "value": 2.02, "unit": "%"}]}
